# In ChEMBL document CHEMBL4261600 (Eur J Med Chem, 2018):
# The source made the active and inactive calls.
# How the values were obtained:
# [1] = biological target: Casein kinase II subunit alpha' (Homo sapiens) (UniProt P19784); assay: Binding affinity to wild-type human full length CSNK2A2 (M1 to R350 residues) expressed in mammalian expression system assessed as remaining unbound target protein level at 1000 nM by Kinomescan method relative to control
# Summary of the method: (§1)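 KINOMEscan competition binding profile across a panel of 468 kinases and mutants, with the inhibitor tested at a single concentration of 1 μM. Binding is reported as percent of control, meaning signal relative to a DMSO control.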
# [2] = species on record: Homo sapiens; assay: Selectivity ratio of IC50 for recombinant full length His/GST-tagged human CDK5/p25 to IC50 for recombinant full length His-tagged human CDK9/CyclinT1
# [3] = biological target: Mitogen-activated protein kinase kinase kinase 7 (Homo sapiens) (UniProt O43318); assay: Binding affinity to wild-type human partial length TAK1 (M1 to Q303 residues) expressed in mammalian expression system assessed as remaining unbound target protein level at 1000 nM by Kinomescan method relative to control
# [4] = biological target: Cyclin-dependent kinase-like 2 (Homo sapiens) (UniProt Q92772); assay: Binding affinity to wild-type human partial length CDKL2 (M1 to D327 residues) expressed in bacterial expression system assessed as remaining unbound target protein level at 1000 nM by Kinomescan method relative to control; summary of the method: as §1
# [5] = biological target: Serine/threonine-protein kinase pim-2 (Homo sapiens) (UniProt Q9P1W9); assay: Binding affinity to wild-type human partial length PIM2 (M1 to E291 residues) expressed in bacterial expression system assessed as remaining unbound target protein level at 1000 nM by Kinomescan method relative to control
# [6] = biological target: Dual serine/threonine and tyrosine protein kinase (Homo sapiens) (UniProt Q6XUX3); assay: Binding affinity to wild-type human full length RIPK5 (M1 to T929 residues) expressed in mammalian expression system assessed as remaining unbound target protein level at 1000 nM by Kinomescan method relative to control; summary of the method: as §1
# [7] = biological target: Macrophage-stimulating protein receptor (Homo sapiens) (UniProt Q04912); assay: Binding affinity to wild-type human partial length MST1R (I1057 to L1363 residues) expressed in bacterial expression system assessed as remaining unbound target protein level at 1000 nM by Kinomescan method relative to control
# [8] = biological target: Myosin light chain kinase family member 4 (Homo sapiens) (UniProt Q86YV6); assay: Binding affinity to wild-type human partial length MYLK4 (V79 to S380 residues) expressed in bacterial expression system assessed as remaining unbound target protein level at 1000 nM by Kinomescan method relative to control
# Summary of the method: (§2)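 KINOMEscan binding panel of 468 kinases/mutants. Inhibitor was tested at a single concentration of 1 μM. Binding is reported as percent of control, defined relative to a DMSO control.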
# [9] = test system: Tyrosine-protein kinase ABL1 (Homo sapiens), P00519 [T315I]; assay: Binding affinity to human phosphorylated ABL1 T315I mutant (S229 to K512 residues) expressed in mammalian expression system assessed as remaining unbound target protein level at 1000 nM by Kinomescan method relative to control
# Summary of the method: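 Single-point competition binding screen across a panel of 468 kinases and mutants, with the inhibitor at 1 μM. Binding is read out as percent of a DMSO control, and targets below 1 percent control were classed as strong binders.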
# [10] = species on record: Homo sapiens; assay: Selectivity ratio of IC50 for recombinant full length His-tagged human CDK1/CyclinB to IC50 for recombinant full length His-tagged human CDK9/CyclinT1
# [11] = biological target: Mitogen-activated protein kinase 12 (Homo sapiens) (UniProt P53778); assay: Binding affinity to wild-type human full length p38-gamma (M1 to L367 residues) expressed in mammalian expression system assessed as remaining unbound target protein level at 1000 nM by Kinomescan method relative to control; summary of the method: as §1
# [12] = biological target: Serine/threonine-protein kinase WNK1 (Homo sapiens) (UniProt Q9H4A3); assay: Binding affinity to wild-type human partial length WNK1 (Q194 to A490 residues) expressed in mammalian expression system assessed as remaining unbound target protein level at 1000 nM by Kinomescan method relative to control
# [13] = biological target: Tyrosine-protein kinase ITK/TSK (Homo sapiens) (UniProt Q08881); assay: Binding affinity to wild-type human partial length ITK (R335 to L620 residues) expressed in bacterial expression system assessed as remaining unbound target protein level at 1000 nM by Kinomescan method relative to control
# [14] = biological target: CDK8/Cyclin C (Homo sapiens, UniProt P49336); assay: Inhibition of recombinant full length His-tagged human CDK8/CyclinC expressed in baculovirus expression system
# [15] = biological target: Peripheral plasma membrane protein CASK (Homo sapiens) (UniProt O14936); assay: Binding affinity to wild-type human partial length CASK (M1 to H315 residues) expressed in mammalian expression system assessed as remaining unbound target protein level at 1000 nM by Kinomescan method relative to control; summary of the method: as §1
# [16] = biological target: RAC-gamma serine/threonine-protein kinase (Homo sapiens) (UniProt Q9Y243); assay: Binding affinity to wild-type human partial length AKT3 expressed in bacterial expression system assessed as remaining unbound target protein level at 1000 nM by Kinomescan method relative to control
# Summary of the method: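 Profiled in a KINOMEscan binding panel with the inhibitor at a single concentration of 1 μM. Binding to each kinase was read out as percent of control, relative to a DMSO control. Strong binders were defined as those with a percent control value below 1.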
# [17] = test system: MV4-11; assay: Induction of apoptosis in human MV4-11 cells assessed as decrease in XIAP level up to 3 uM after 2 hrs by immunoblotting analysis; assay type: functional, cell-based
# [18] = biological target: Cyclin-dependent kinase 5 (Homo sapiens) (UniProt Q00535); assay: Binding affinity to wild-type human full length CDK5 (M1 to P292 residues) expressed in bacterial expression system assessed as remaining unbound target protein level at 1000 nM by Kinomescan method relative to control
# Summary of the method: (§3)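 KINOMEscan competitive binding profile at 1 μM inhibitor. Remaining target binding reported as percent of DMSO control.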
# [19] = biological target: Mast/stem cell growth factor receptor Kit (Homo sapiens) (UniProt P10721); assay: Binding affinity to wild-type human partial length KIT (I571 to D952 residues) expressed in bacterial expression system assessed as remaining unbound target protein level at 1000 nM by Kinomescan method relative to control
# [20] = biological target: Cyclin-dependent kinase 4 (Homo sapiens) (UniProt P11802); assay: Binding affinity to wild-type human full length CDK4 (M1 to E303 residues) expressed in mammalian expression system assessed as remaining unbound target protein level at 1000 nM by Kinomescan method relative to control; summary of the method: as §3
# [21] = biological target: Mitogen-activated protein kinase 15 (Homo sapiens) (UniProt Q8TD08); assay: Binding affinity to wild-type human partial length ERK8 (M1 to P437 residues) expressed in bacterial expression system assessed as remaining unbound target protein level at 1000 nM by Kinomescan method relative to control; summary of the method: as §2
# [22] = biological target: Ribosomal protein S6 kinase beta-1 (Homo sapiens) (UniProt P23443); assay: Binding affinity to wild-type human partial length S6K1 (M1 to S421 residues) expressed in mammalian expression system assessed as remaining unbound target protein level at 1000 nM by Kinomescan method relative to control
smiles,measurement,setting,value
COCCN[C@H]1CC[C@H](Nc2cc(-c3csc(NCC4(C#N)CCOCC4)n3)c(Cl)cn2)CC1,Activity,[1],99%
same,Ratio IC50,[2],> 1000
same,Activity,[3],100%
same,Activity,[4],63%
same,Activity,[5],53%
same,Activity,[6],95%
same,Activity,[7],92%
same,Activity,[8],94%
same,Activity,[9],95%
same,Ratio IC50,[10],> 1000
same,Activity,[11],99%
same,Activity,[12],100%
same,Activity,[13],84%
same,IC50,[14],> 10 µM
same,Activity,[15],81%
same,Activity,[16],100%
same,Activity,[17],inactive
same,Activity,[18],94%
same,Activity,[19],91%
same,Activity,[20],93%
same,Activity,[21],86%
same,Activity,[22],95%
